# Test results reported in ChEMBL document CHEMBL1151170, “Mycobacterium tuberculosis growth inhibition by constituents of Sapium haematospermum” (J Nat Prod, 2004).
# Tests used:
# [1] = system: Mycobacterium tuberculosis; assay: Antitubercular activity against Mycobacterium tuberculosis H37Rv by microplate alamar blue assay; type: functional
# Summary of the method: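 M. tuberculosis H37Rv (ATCC 27294) tested in the microplate Alamar Blue assay with fluorescence read-out. MIC taken as the lowest drug concentration giving ≥90% inhibition relative to untreated cultures.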
# [2] = system: Vero; assay: Cytotoxicity against african green monkey Vero cells; type: cell-based; details: Chlorocebus sabaeus
# Summary of the method: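 Vero cells (ATCC CCL-81) tested in the CellTiter 96 aqueous nonradioactive cell proliferation assay. Maximum (100%) cytotoxicity set by lysing cells with sodium dodecyl sulfate. IC50 defined as the reciprocal dilution giving 50% inhibition of the Vero cells.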
# [3] = Selectivity index, ratio of IC50 for african green monkey Vero cells to MIC for Mycobacterium tuberculosis H37Rv; type: functional
# Summary of the method: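 Calculated as Vero IC50 (CellTiter 96 aqueous assay, ATCC CCL-81 cells) divided by the H37Rv MIC (microplate Alamar Blue, ≥90% inhibition relative to untreated cultures).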
SMILES,MIC [1] [µg/mL],IC50 [2] [µg/mL],Ratio [3]
C=C(C)[C@@H]1CC[C@]2(C)CC[C@]3(C)[C@H](CC[C@@H]4[C@@]5(C)CC[C@@H](O)C(C)(C)[C@@H]5CC[C@]43C)[C@@H]12,13.4,127,10.4
C=C[C@@]1(C)C=C2CC[C@H]3C(C)(C)C(=O)C[C@@H](O)[C@@]3(C)[C@H]2C[C@H]1O [LECHERONOL A],4,105,26.2
C[C@H]1[C@H](C)CC[C@]2(C)CC[C@]3(C)C(=CC[C@@H]4[C@@]5(C)CC[C@@H](O)C(C)(C)[C@@H]5CC[C@]43C)[C@H]12,> 128,,
CC(C)CCC[C@@H](C)[C@H]1CC[C@@]2(C)[C@@H]3CC[C@H]4C(C)(C)[C@@H](O)CC[C@@]45C[C@@]35CC[C@]12C [CYCLOARTANOL],8,102,12.8
CO[C@H]1/C=C/O[C@@]2(C)Oc3c(C)c(O)c4c(O)c(c(/C=N/N5CCN(C)CC5)c(O)c4c3C2=O)NC(=O)/C(C)=C\C=C\[C@H](C)[C@H](O)[C@@H](C)[C@@H](O)[C@@H](C)[C@H](OC(C)=O)[C@@H]1C [RIFAMPIN],0.06,,
C[C@@H]1CC[C@]2(C(=O)O)CC[C@]3(C)C(=CC[C@@H]4[C@@]5(C)C[C@@H](O)[C@H](O)[C@@](C)(CO)[C@@H]5CC[C@]43C)[C@@H]2C1,> 128,,
O=c1c(O[C@@H]2O[C@H](CO)[C@@H](O)[C@H](O)[C@H]2O)c(-c2ccc(O)cc2)oc2cc(O)cc(O)c12 [ASTRAGALIN],> 128,,
O=c1c(O[C@@H]2O[C@H](CO)[C@@H](O)[C@H](O)[C@H]2O)c(-c2ccc(O)c(O)c2)oc2cc(O)cc(O)c12 [ISOQUERCETIN],94,,
C=C(C)[C@@H]1CC[C@]2(C)CC[C@]3(C)[C@H](CC[C@@H]4[C@@]5(C)CC[C@H](O)C(C)(C)[C@@H]5CC[C@]43C)[C@@H]12 [LUPEOL],> 128,,
CC1(C)CC[C@]2(C)CC[C@]3(C)C(=CC[C@@H]4[C@@]5(C)CC[C@@H](O)C(C)(C)[C@@H]5CC[C@]43C)[C@@H]2C1,12.2,127,10.4
CC1(C)CC[C@]2(C)CC[C@]3(C)C(=CC[C@@H]4[C@@]5(C)CC[C@H](O)C(C)(C)[C@@H]5CC[C@]43C)[C@@H]2C1 [beta-AMYRIN],64,,
O=C(c1c(O)cc(O)cc1O)[C@H](O)[C@H](O)c1cc(O)c(O)c(O)c1,> 128,,
C=C[C@@]1(C)C=C2CC[C@@H]3[C@@](C)(CCC(=O)[C@@]3(C)CO)[C@H]2C[C@H]1O [LECHERONOL B],128,,
CCCCCCCCCCCC(=O)O[C@H]1CC[C@]23C[C@]24CC[C@]2(C)[C@@H]([C@H](C)C/C=C/C(C)(C)O)CC[C@@]2(C)[C@@H]4CC[C@H]3C1(C)C,> 128,,
